Key:
[1] = melting temperature; fluorescence melt of hairpins on a sequencing array, two-state fit, raised by 9.35 °C to match UV melts; conditions: sodium 0.088 M
Procedure, shortened: (§1)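 Cy3 signals were normalised both to pre-quench Cy3 and to control constructs. They came from library hairpins carrying annealed Cy3 and quencher oligos on a sequenced MiSeq flow cell, imaged in 50 mM Na-HEPES pH 8.0, 25 mM NaCl, in 2.5 °C steps up to 60 °C. Bootstrapped two-state fits gave melting temperature and folding enthalpy, and four replicates were combined by inverse variance. Fitted temperatures were then raised by 9.35 °C to match UV melts.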

[2] = folding enthalpy; higher = less favourable; fluorescence melt of hairpins on a sequencing array, two-state fit; conditions: sodium 0.088 M
Procedure, shortened: as §1

Row | Sequence | Tm [1] | folding enthalpy [2]
1 | CGCCACGGAAACGTGCG (((.(((....)))))) | 54.4 °C | -24.7 kcal/mol
2 | GAGGTTGGAAACAGCTTC ((.(.((....)).).)) | 39.9 °C | -36 kcal/mol
3 | GAGTACGGAAACGTACTC (((((((....))))))) | 64 °C | -42.5 kcal/mol
4 | GGGTGCGAAAGCAAGCCC ((((((....)))..))) | 53.8 °C | -23.1 kcal/mol
5 | GATCCGTAACGGATC ((((((...)))))) | 57.6 °C | -34.1 kcal/mol
6 | GGCTGGGGAAACCCGGCC (((.(((....))).))) | 66.6 °C | -39.7 kcal/mol
7 | GGACGACGAAAGTCATCC (((.(((....))).))) | 48.8 °C | -23.5 kcal/mol
8 | GTGTGTCGAAAGACCAC (((.(((....)))))) | 54.5 °C | -28.9 kcal/mol
9 | GATCTCTTCTGAGATC ((((((....)))))) | 54.7 °C | -39.8 kcal/mol
10 | GCATGGCGAAAGCCGCGC ((..(((....)))..)) | 61.1 °C | -19.7 kcal/mol
11 | GATTGGCCGAAAGGCATC (((..(((....)))))) | 28.5 °C | -9.53 kcal/mol
12 | GGCTTCGAAAGAAGAGCC ((((((....)))..))) | 45.3 °C | -21.8 kcal/mol
13 | GGGGATTCGAAAGAACCC (((..(((....)))))) | 47.4 °C | -20.5 kcal/mol
14 | GGGCAAGGAAACCTGCCC (((((.(....).))))) | 57.5 °C | -37.7 kcal/mol
15 | GAGGACGAAAGTCTTCTC ((((((....)))..))) | 48 °C | -23 kcal/mol
16 | GGATCGGCGAAAGCCTCC (((..(((....)))))) | 28.4 °C | -11.1 kcal/mol
17 | GGGCGCGAAAGCGCACCC ((((((....)))..))) | 66.3 °C | -9.21 kcal/mol
18 | GTTGAGCGAAAGCTAAC (((.(((....)))))) | 39.8 °C | -15.2 kcal/mol
19 | GACATTGCGAAAGCAGTC (((..(((....)))))) | 32.4 °C | -10 kcal/mol
20 | GCTTTCGGAAACGAAAGC (((((((....))))))) | 68 °C | -43.1 kcal/mol
21 | GCACCGGGAAACCGGTAC (.(((((....))))).) | 41 °C | -14.8 kcal/mol
22 | GATCAGCCTTCTGATC ((((((....)))))) | 48.5 °C | -37.9 kcal/mol
23 | GAGGCCGAAAGGCTGCTC ((((((....)))..))) | 45.9 °C | -12.1 kcal/mol

Row | Sequence | Tm [1] | folding enthalpy [2]
24 | GATCCAAGTCTGGATC ((((((....)))))) | 49 °C | -41.8 kcal/mol
25 | GATATTGCGAAAGCAATC (((..(((....)))))) | 35.4 °C | -8.38 kcal/mol
26 | GCGTAGAGACGC ((((....)))) | 49.1 °C | -13.3 kcal/mol
27 | GATCTTGTCTAAGATC ((((((....)))))) | 48.4 °C | -40.6 kcal/mol
28 | GGTCACGAAAGTGACACC ((((((....)))..))) | 52 °C | -7.64 kcal/mol
29 | GGTCGCCGAAAGGCTACC (((.(((....))).))) | 54.4 °C | -21.2 kcal/mol
30 | GCTTACGAAAGTACCAGC ((((((....)))..))) | 27.9 °C | -13.2 kcal/mol
31 | GGGGTGTCGAAAGACCCC (((..(((....)))))) | 58.7 °C | -30.4 kcal/mol
32 | GTTAGTGGAAACACTAAC (((((((....))))))) | 54.7 °C | -46.1 kcal/mol
33 | GGAGGGGGAAACCCCTTC (.(((((....))))).) | 50.6 °C | -24.1 kcal/mol
34 | GTGTACCGAAAGGTTCAC (((.(((....))).))) | 53.1 °C | -35.8 kcal/mol
35 | GTAGACGAAAGTCGCTAC ((((((....)))..))) | 40.5 °C | -10.8 kcal/mol
36 | GAGTTGGGAAACCGACTC ((((.((....)).)))) | 51.5 °C | -40.2 kcal/mol
37 | GCCTAGCGAAAGCGACGC ((.(.((....)).).)) | 47.8 °C | -15.3 kcal/mol
38 | GAAGATGAAAATCTTC ((((((....)))))) | 48.4 °C | -28.1 kcal/mol
39 | GTATACGAAAGTAGCTAC ((((((....)))..))) | 24.4 °C | -8.67 kcal/mol
40 | GCTGAGCGAAAGCCCAGC ((((.((....)).)))) | 63.9 °C | -47.6 kcal/mol
41 | GTGAGTCGAAAGACGCAC (((.(((....))).))) | 60 °C | -34.4 kcal/mol
42 | GACGCGGGAAACCACGTC ((((.((....)).)))) | 52.1 °C | -40.9 kcal/mol
43 | GCTCCCACGAAAGTGAGC (((..(((....)))))) | 40.2 °C | -17.1 kcal/mol
44 | GTGCCCGAAAGGGCGCAC ((((((....)))..))) | 64.8 °C | -8.85 kcal/mol
45 | GGAAGTACGAAAGTATCC (((..(((....)))))) | 23.4 °C | -11.1 kcal/mol
46 | GATTTAGGAAACTAGATC (((.(((....))).))) | 28.3 °C | -27.5 kcal/mol

Row | Sequence | Tm [1] | folding enthalpy [2]
47 | GTGCGCGAAAGCGTGCAC ((((((....)))..))) | 59.3 °C | -17.3 kcal/mol
48 | GATCACACACGTGATC ((((((....)))))) | 57.9 °C | -35.8 kcal/mol
49 | GGTATGGCGAAAGCCACC (((..(((....)))))) | 38.9 °C | -8.56 kcal/mol
50 | GCTGCCGAAAGGCCGAGC ((((((....)))..))) | 43.6 °C | -13.9 kcal/mol
51 | GGCAGTGGAAACGCTGTC (.(((.(....).))).) | 44.5 °C | -23.4 kcal/mol
52 | GTCAACGAAAGTTGAC ((((((....)))))) | 68.9 °C | -37.4 kcal/mol
53 | GTGACACGAAAGTGACAC (((.(((....))).))) | 58.7 °C | -39.7 kcal/mol
54 | GATCGGCTATCCGATC ((((((....)))))) | 55.8 °C | -38.4 kcal/mol
55 | GATCAGCGACTGATC ((((((...)))))) | 46.8 °C | -33.1 kcal/mol
56 | GCAACGCGAAAGCGGCGC ((..(((....)))..)) | 66.7 °C | -26.6 kcal/mol
57 | GATCAGGTGCCTGATC ((((((....)))))) | 51.6 °C | -37 kcal/mol
58 | GCCACCGAAAGGTATGGC ((((((....)))..))) | 52.8 °C | -36.9 kcal/mol
59 | GTGAGTCGAAAGACACAC (((.(((....))).))) | 53.8 °C | -43.2 kcal/mol
60 | GATCAGTGATCTGATC ((((((....)))))) | 50.2 °C | -36.1 kcal/mol
61 | GGACGGCGAAAGCCTCC (((.(((....)))))) | 53.5 °C | -16.4 kcal/mol
62 | GCGTCGTCACGC ((((....)))) | 51.8 °C | -22.4 kcal/mol
63 | GATCCAAAATTGGATC ((((((....)))))) | 48.1 °C | -35.8 kcal/mol
64 | GTTTGAGGAAACCCAAAC (((((.(....).))))) | 36.8 °C | -30.3 kcal/mol
65 | GTGGCATCGAAAGATCAC (((..(((....)))))) | 34.2 °C | -12.8 kcal/mol
66 | GATCAAACAGTTGATC ((((((....)))))) | 38.5 °C | -25.8 kcal/mol
67 | GATCTCCGTAGAGATC ((((((....)))))) | 55.1 °C | -42 kcal/mol
68 | GGAGTCGAAAGACCCTCC ((((((....)))..))) | 48 °C | -16.7 kcal/mol
69 | GTAATCGGAAACGATTGC (.(((((....))))).) | 48.2 °C | -25.6 kcal/mol

Row | Sequence | Tm [1] | folding enthalpy [2]
70 | GGAACCGAAAGGTTCTCC ((((((....)))..))) | 51.9 °C | -10.8 kcal/mol
71 | GCGGGGGTCCGC ((((....)))) | 61.7 °C | -22.6 kcal/mol
72 | GCGATGATTCGC ((((....)))) | 50.9 °C | -23.3 kcal/mol
73 | GCACTCGAAAGAGTATGC ((((((....)))..))) | 42.1 °C | -16.2 kcal/mol
74 | GCATGGCGAAAGCTTTGC (((..((....))..))) | 46.7 °C | -21.4 kcal/mol
75 | GATCAATCCTTTGATC ((((((....)))))) | 48.6 °C | -39.3 kcal/mol
76 | GCTCAGCGAAAGCCTAGC (((..((....))..))) | 36.1 °C | -19.7 kcal/mol
77 | GTTTCCGAAAGGAAAC ((((((....)))))) | 67.8 °C | -41.3 kcal/mol
78 | GATCGATGGGTCGATC ((((((....)))))) | 57.5 °C | -39.7 kcal/mol
79 | GCAAAGGCGAAAGCCTGC (((..(((....)))))) | 54.6 °C | -14.9 kcal/mol
80 | GCCCGGCGAAAGCCATGC ((..(((....)))..)) | 28.8 °C | -8.55 kcal/mol
81 | GGCAACGAAAGTTTGGCC ((((((....)))..))) | 46.4 °C | -27.3 kcal/mol
82 | GATCGGCCACCGATC ((((((...)))))) | 55.1 °C | -31.7 kcal/mol
83 | GGTTTCGAAAGAAGAACC ((((((....)))..))) | 31.5 °C | -18.3 kcal/mol
84 | GATCTCCTCAGAGATC ((((((....)))))) | 55.9 °C | -37.7 kcal/mol
85 | GATCTATTTGTAGATC ((((((....)))))) | 45.2 °C | -35 kcal/mol
86 | GCAAGGCGAAAGCATGGC ((.(.((....)).).)) | 47.8 °C | -18 kcal/mol
87 | GTATGTCGAAAGACTAC (((.(((....)))))) | 41.3 °C | -19.2 kcal/mol
88 | GCAGACGGAAACGTCTAC (.(((((....))))).) | 42.7 °C | -14.1 kcal/mol
89 | GTCTTCCGAAAGGATGAC (((.(((....))).))) | 53.1 °C | -42.4 kcal/mol
90 | GAGCACGGAAACGTGCCC (.(((((....))))).) | 53.6 °C | -6.99 kcal/mol
91 | GCGTAGCGAAAGCGTCGC (((..((....))..))) | 61.4 °C | -20.5 kcal/mol
92 | GCGTAGCGAAAGCAGCGC (((..((....))..))) | 65.4 °C | -16.6 kcal/mol

Source: the array DNA melting data of Ke et al. (doi:10.1101/2024.01.08.574731)
